Bioassay records: PubChem, several laboratories
SF-1 act: activators of human nuclear receptor SF-1; 1.9% of 65,000 active; AID 522; CHO-K1 Gal4-SF-1 LBD luciferase reporter; % increase over DMSO SF-1-specific signal; activation, % at 10 µM; Q13285;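 active = activation above the mean activation of all tested compounds plus 3 SD, cut at about 50% in these data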
Target sequence (Q13285 whole entry, looked up, the tested form may be a part): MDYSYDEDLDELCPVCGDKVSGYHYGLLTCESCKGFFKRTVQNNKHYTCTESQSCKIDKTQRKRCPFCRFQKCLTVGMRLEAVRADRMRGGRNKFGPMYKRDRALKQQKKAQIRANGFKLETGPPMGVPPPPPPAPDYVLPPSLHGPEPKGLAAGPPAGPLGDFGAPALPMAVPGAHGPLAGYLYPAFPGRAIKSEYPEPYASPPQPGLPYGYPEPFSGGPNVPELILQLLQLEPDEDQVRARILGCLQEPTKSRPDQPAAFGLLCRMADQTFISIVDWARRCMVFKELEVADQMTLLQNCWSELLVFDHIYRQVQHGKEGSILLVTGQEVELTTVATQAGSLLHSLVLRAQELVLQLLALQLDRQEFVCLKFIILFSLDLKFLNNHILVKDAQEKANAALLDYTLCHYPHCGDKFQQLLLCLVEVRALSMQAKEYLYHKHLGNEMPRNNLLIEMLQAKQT
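Material: Transient Gal4-SF-1 LBD reporter, CHO-K1 | Input: 4,000 cells/well | Dosing: One dose, 10 µM compound, 1% DMSO | Incubation: 20 h compound treatment, 37 °C | Detection: SteadyLite luciferase luminescence | Evaluation: Percent activation relative to DMSO median and mock-transfected background | Benchmarks: DMSO-treated SF-1-transfected cells as negative, DMSO-treated mock-transfected cells lacking SF-1 as background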
MMP13 inh: inhibitors of human MMP13; inhibition, % at 4 µM; 0.07% of 65,000 active; P45452; MMP-13 fTHP FRET cleavage, Mca fluorescence;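 active = inhibition above the mean of compound-free control plate wells plus 3 SD, cut at about 14% in these data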
RORA act: activates the human nuclear receptor RORA; CHO-K1 Gal4-RORA LBD luciferase reporter, luminescence; percent increase over mock-subtracted basal signal; activation, % at 10 µM; 1.5% of 65,000 active;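 active = activation above the mean of all tested compounds plus 3 SD, cut at about 49% in these data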
TNAP act mid DEA: activates human TNAP at intermediate phosphate acceptor concentration; P05186; purified TNAP, CDP-star luminescence, 100 mM DEA, 30 min; hits give high values; scale: 0 levamisole-inhibited, 1 vehicle-only enzyme; activation factor at 20 µM; 64,000 tested, under 10 active; AID 813;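 active = activation factor of at least 2 at 20 µM, relative to controls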
MT1-MMP txn act: MT1-MMP promoter transcription activation; HT1080 MT1-MMP promoter luciferase reporter, luminescence, overnight; hits give high values; activation factor at 10 µM; 0.16% of 86,000 active;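 active = activation factor of at least 2 for MT1-MMP transcription at 10 µM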
Of the large screens only hits and unclear results are named; the others gave an inactive call. Sampled rows, rich in hits. Any-hit rate of the full collection: about 2.1%.

CCOC(=O)N1CCN(C(=O)CSc2nnc(-c3ccc(C)c(C)c3)o2)CC1	none
Cc1ccc(-c2nnc(SCC(=O)N3CCCC3)o2)cc1C	RORA act 57.8
CC1(C)CC(=O)C(C=Nc2ccc3c(c2)OCO3)=C(O)C1	SF-1 act 72.4, RORA act 65.4
COc1ccc(-c2nnc(SCC(=O)N3CCOCC3)o2)cc1OC	none
CC(=Nc1cccc(O)c1)c1sc2ccccc2c1O	SF-1 act 93.7
CCCCCCN(C(=O)CCCCCN1C(=O)NC(c2ccc3ccccc3c2)C(C(=O)OCc2ccccc2)=C1C)C(C(=O)NCCCC)c1ccc(OCC(=O)OC)c(C(=O)OC)c1 (configuration not stated)	none (no result: SF-1 act, MMP13 inh, RORA act, TNAP act mid DEA)
Nc1nc(-c2ccco2)nn1C(=O)CCc1ccccc1	none
Clc1ccc(-c2nnc(-c3ccccc3Cl)o2)cc1	RORA act 86.5
O=C(O)c1ccccc1COc1ccccc1Cl	none
COc1ccc2oc(=O)c(C(C)=O)cc2c1	none (no result: SF-1 act, MMP13 inh, RORA act, TNAP act mid DEA)
c1ccc2c(c1)Cc1cc(CN3CCOCC3)ccc1-2	RORA act 67.7
Cn1nnc(NC(=O)c2cccc(OCc3ccccc3)c2)n1	RORA act 54.1
O=C(CSc1nnc(-c2ccccc2Cl)o1)N1CCCCC1	RORA act 65.2
CCCc1cc(C(N)=O)c(NC(=O)c2cc(C)on2)s1	none
COc1ccc(N=CC2=C(O)CC(C)(C)CC2=O)cc1	SF-1 act 87.2
CCOc1ccc2nc(N3CCOCC3)nc(C)c2c1	RORA act 50.6
Cc1ccc(C(=O)Nc2nc3ccccc3n2CCN2CCCC2)cc1	RORA act 61.8
Cc1csc(SCC(=O)Nc2ncc(Cl)c(C)c2Cl)n1	none (no result: SF-1 act, MMP13 inh, RORA act, TNAP act mid DEA)
O=C1OC(c2ccc(Cl)cc2)/C(=C(/O)c2ccccc2)C1=O (configuration not stated)	none (no result: SF-1 act, MMP13 inh, RORA act, TNAP act mid DEA)
CCOc1ccc(-c2nnc(SCC(=O)N3CCOCC3)o2)cc1	RORA act 51.6
Cc1ccc(C(=O)CSC2=C(C#N)C(c3ccco3)C3=C(CCCC3=O)N2)cc1 (configuration not stated)	none
CC(C)(C)NC(=O)NC(=O)COc1ccccc1C#N	SF-1 act 60.1
Cc1cc(OCC(=O)N2CCCC2)ccc1Cl	SF-1 act 50.8
O=C(NC1=NCCS1)c1cccs1	none
CCC1CCCCN1C(=O)CSc1nnc(-c2ccc3c(c2)OCCO3)o1 (configuration not stated)	none
O=C(Nc1nc2ccccc2n1CCN1CCCC1)c1ccc(Cl)cc1	SF-1 act 55.4, RORA act 99.4
COc1cccc(C2=N/C(=C\N(C)C)C(=O)O2)c1	RORA act 71.0
CC(=Nc1ccc(C)cc1)c1sc2ccccc2c1O	none (no result: SF-1 act, MMP13 inh, RORA act, TNAP act mid DEA)
O=C(CSc1nnc(-c2ccc3c(c2)OCCO3)o1)N1CCCC1	SF-1 act 49.8
O=C(O)c1cccc(OCc2ccccc2Cl)c1	SF-1 act 80.1
CCS(=O)(=O)c1ccc2oc(SCC(=O)NCCC3=CCCCC3)nc2c1	none
Nc1nc(NC(=O)c2cccs2)nn1-c1ccccc1	SF-1 act 77.2
CCCOC(=O)Nc1nc2ccccc2o1	SF-1 act 58.2
Cc1ccc(OCC(=O)N2CCCCC2)c(Br)c1	SF-1 act 56.8, RORA act 53.8
Oc1[nH]c2ccccc2c1C=Nc1ccc2c(c1)OCO2	SF-1 act 62.5, RORA act 84.2
O=C(Nc1nc2ccccc2n1CCN1CCCCC1)c1ccc(Cl)cc1	none (no result: SF-1 act, MMP13 inh, RORA act, TNAP act mid DEA)
COc1ccccc1N1CCN(CC(O)c2ccc3cc[nH]c3c2)CC1 (configuration not stated)	none
Cc1nn(-c2ccccc2)c(C)c1NC(=O)c1cccs1	none (no result: MT1-MMP txn act)
Cc1ccc(NC(=O)NC2CCCCC2)cc1Cl	SF-1 act 73.8, RORA act 105.5
O=C(Nc1ccc(N2CCCCC2)cc1)c1cncc(Br)c1	RORA act 78.1
CCN1CCN(Cc2ccc3c(c2)Cc2ccccc2-3)CC1	none
C[C@]1(C(=O)NCC2CC2)C=C[C@@H](Cc2ccccc2)N1C(=O)c1ccccc1	none (no result: SF-1 act, MMP13 inh, RORA act, TNAP act mid DEA)
O=C1c2ccccc2C(=O)N1CCC1=CCCCC1	none (no result: SF-1 act, MMP13 inh, RORA act, TNAP act mid DEA)
CCS(=O)(=O)c1ccc2oc(Nc3ccccc3C)nc2c1	SF-1 act 65.5
O=C(Nc1ccc(N2CCCCC2)c(Cl)c1)c1cccnc1	SF-1 act 75.1
COc1cccc(-c2nc3ccccc3c(=O)o2)c1	none (no result: SF-1 act, MMP13 inh, RORA act, TNAP act mid DEA)
O=C(NC1=NCCS1)c1ccncc1	none
Cc1ccc2c(c1)C(N1CCCC1=O)CC(c1ccco1)N2 (configuration not stated)	SF-1 act 57.7, RORA act 52.2
N#CC1=C(SCC(=O)c2ccccc2)NC2=C(C(=O)CCC2)C1c1ccco1 (configuration not stated)	SF-1 act 100.4, RORA act 173.5
CCc1cccc2c(-c3ccccc3)c3c(nc12)OCC3	none (no result: SF-1 act, MMP13 inh, RORA act, TNAP act mid DEA)
COc1ccccc1N1CCN(C(=O)COc2ccc(C)cc2Br)CC1	none
CC(=O)N1C2(C=CC1(C)C(=O)NCc1cc(F)cc(C(F)(F)F)c1)CCCCC2 (configuration not stated)	none (no result: SF-1 act, MMP13 inh, RORA act, TNAP act mid DEA)
CN(CC(=O)O/N=C(\N)c1cccc([N+](=O)[O-])c1)S(=O)(=O)c1ccccc1	none (no result: SF-1 act, MMP13 inh, RORA act, TNAP act mid DEA)
Nc1nc2ccccc2n1C(=O)CCc1ccccc1	SF-1 act 67.3
COc1ccc(N=CC2=C(O)CCCC2=O)cc1	SF-1 act 52.2
COC(=O)[C@@]1(Cc2ccc(OC)cc2)[C@H]2c3cc(C(=O)N4CCCC4)n(Cc4ccsc4Br)c3C[C@H]2CN1C(=O)c1ccccc1	none (no result: SF-1 act, MMP13 inh, RORA act, TNAP act mid DEA)
Cc1cc(C(=O)Nc2sc(C)c(-c3ccc(F)cc3)c2C(N)=O)no1	SF-1 act 84.9
COc1cc2c(cc1OC)-c1nnc(-c3ccco3)n1C1(CCCC1)C2	none (no result: SF-1 act, MMP13 inh, RORA act, TNAP act mid DEA)
CN(Cc1ccccc1)c1nc(N)c([N+](=O)[O-])c(Nc2cccc(F)c2)n1	none (no result: SF-1 act, MMP13 inh, RORA act, TNAP act mid DEA)
CS(=O)(=O)N1CCC(C(=O)Nc2ccc3c(c2)OCCO3)CC1	none (no result: SF-1 act, MMP13 inh, RORA act, TNAP act mid DEA)
c1ccc(-c2onc3cc4c(cc23)OCCO4)cc1	RORA act 74.3
Cc1cc(C(=O)NC2=NCCS2)cs1	SF-1 act 53.0
COc1ccc(OC)c(N=CC2=C(O)CC(C)(C)CC2=O)c1	none
O=C(NC1=NCCS1)Nc1ccccc1	SF-1 act 86.3
O=C(Nc1ccc2nn(-c3ccccc3)nc2c1)c1cccs1	SF-1 act 69.6
O=C(Nc1cccc(-c2cnc3ccccc3n2)c1)c1ccco1	SF-1 act 55.1, RORA act 60.7
CCOc1ccc(Nc2cc(C)nc(N3CCOCC3)n2)cc1	none
Cc1ccc(NC(=O)C2CCN(C(=O)NC3CCCCC3)CC2)cc1Cl	none
Cc1ccc(C(=O)c2oc3ccccc3c2N)cc1	none (no result: SF-1 act, MMP13 inh, RORA act, TNAP act mid DEA)
C[C@H](NC(=O)[C@@H]1C[C@H]1[C@@H](NC(=O)OCc1ccccc1)c1ccccc1)c1ccccc1	none (no result: SF-1 act, MMP13 inh, RORA act, TNAP act mid DEA)
COC(=O)c1ccc(C(NC(=O)OCc2ccccc2)/C(F)=C/[C@@H](C)C(=O)NCCN2CCOCC2)cc1 (some centres not stated)	none (no result: SF-1 act, MMP13 inh, RORA act, TNAP act mid DEA)
COc1ccc2oc(=O)c(-c3nc(C)cs3)cc2c1	SF-1 act 54.1
CCCCSc1nnc(-c2c[nH]c3ccccc23)n1C	SF-1 act 56.9
